Results on five molecules are retold here after paper PMC2231817 (The Journal of General Physiology, 2000).

Where a chain is given by its changes, count along the chain named. Where two headings read alike, the source gives them in different places.

The conditions of data set [1]: ref Marsh and Phil 1990; cited from earlier work.
For data set [2], the system named is rod and olfactory CNG channels. Description: Comparison of DAG analogues on cloned CNG channels. In kind it is biochemical. The conditions noted are these: data not shown.
Data set [3] addresses T1, CHM 11 rod/olfactory chimeric CNG channel (Bos taurus / Rattus norvegicus, UniProt Q00194+Q00195).
T1 sequence (Q00194 1-690): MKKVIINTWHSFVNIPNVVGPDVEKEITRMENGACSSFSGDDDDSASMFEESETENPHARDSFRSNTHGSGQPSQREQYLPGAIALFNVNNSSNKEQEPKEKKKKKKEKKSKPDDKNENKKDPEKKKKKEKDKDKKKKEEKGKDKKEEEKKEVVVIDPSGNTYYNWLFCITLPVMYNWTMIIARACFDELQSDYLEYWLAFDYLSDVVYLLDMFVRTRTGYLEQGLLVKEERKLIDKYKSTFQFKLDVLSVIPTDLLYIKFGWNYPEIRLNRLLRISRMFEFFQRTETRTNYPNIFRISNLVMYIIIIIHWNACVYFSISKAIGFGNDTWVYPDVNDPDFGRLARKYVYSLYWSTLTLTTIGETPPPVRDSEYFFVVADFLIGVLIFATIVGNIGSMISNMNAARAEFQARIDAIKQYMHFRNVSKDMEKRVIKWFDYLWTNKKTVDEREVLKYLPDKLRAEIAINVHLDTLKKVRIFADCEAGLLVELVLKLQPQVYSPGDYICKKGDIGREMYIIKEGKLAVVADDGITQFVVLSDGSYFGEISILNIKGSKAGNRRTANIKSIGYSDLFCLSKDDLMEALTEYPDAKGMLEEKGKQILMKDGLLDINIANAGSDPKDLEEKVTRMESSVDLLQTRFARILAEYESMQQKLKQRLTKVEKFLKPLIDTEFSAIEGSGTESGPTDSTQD
T1 sequence (Q00195 1-664): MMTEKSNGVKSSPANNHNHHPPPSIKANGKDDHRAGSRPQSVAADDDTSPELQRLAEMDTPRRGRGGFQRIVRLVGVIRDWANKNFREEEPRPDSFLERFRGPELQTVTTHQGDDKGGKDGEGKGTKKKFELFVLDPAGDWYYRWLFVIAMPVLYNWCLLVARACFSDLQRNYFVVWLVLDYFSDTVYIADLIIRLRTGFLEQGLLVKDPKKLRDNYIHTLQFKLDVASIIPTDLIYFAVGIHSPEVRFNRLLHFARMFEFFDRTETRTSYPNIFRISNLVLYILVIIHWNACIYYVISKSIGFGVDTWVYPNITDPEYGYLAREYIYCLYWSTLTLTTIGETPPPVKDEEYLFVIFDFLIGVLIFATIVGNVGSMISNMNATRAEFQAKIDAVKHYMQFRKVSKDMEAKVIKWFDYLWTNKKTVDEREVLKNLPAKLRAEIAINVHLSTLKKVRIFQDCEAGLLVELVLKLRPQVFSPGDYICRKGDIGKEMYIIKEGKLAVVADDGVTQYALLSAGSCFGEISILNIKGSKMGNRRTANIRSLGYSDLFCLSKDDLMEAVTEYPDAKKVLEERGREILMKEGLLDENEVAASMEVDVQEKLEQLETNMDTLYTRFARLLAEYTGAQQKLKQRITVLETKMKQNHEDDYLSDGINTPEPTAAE
Description: DAG dose-response on chimera CHM11, inside-out patches from Xenopus oocytes. Particulars: saturating 2 mM cGMP, five patches. In kind it is biochemical, bovine/rat. Summed up:
(§1)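 Chimera cRNA injected into Xenopus oocytes, held at 15°C overnight then 18°C for 1–10 d; vitelline membrane removed. […] 1,2-DiC8 from DMSO stock added stepwise to bath (0.05–48 μM; DMSO <1.2%). Leak-subtracted currents; Hill fit to averaged data, scaled to maximal inhibition.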

Data set [4] concerns the target T2, rat olfactory CNG channel (CNG2, α homomultimer) (Rattus norvegicus, UniProt Q00195).
T2 sequence (Q00195 1-664): T1 sequence (Q00195 1-664)
In kind it is biochemical.

In data set [5] the target is T3, mutant rod CNG channel H468Q (H468Q and A483V), α homomultimer (Bos taurus, UniProt Q00194, A483V/H468Q).
T3 sequence (Q00194 1-690 H468Q/A483V): T1 sequence (Q00194 1-690) with H468Q, A483V
In kind it is biochemical, bovine.

Data set [6] concerns the target T4, CHM 3 rod/olfactory chimeric CNG channel (Bos taurus / Rattus norvegicus, UniProt Q00194+Q00195).
T4 sequence (Q00194 with tags, fused parts or gaps): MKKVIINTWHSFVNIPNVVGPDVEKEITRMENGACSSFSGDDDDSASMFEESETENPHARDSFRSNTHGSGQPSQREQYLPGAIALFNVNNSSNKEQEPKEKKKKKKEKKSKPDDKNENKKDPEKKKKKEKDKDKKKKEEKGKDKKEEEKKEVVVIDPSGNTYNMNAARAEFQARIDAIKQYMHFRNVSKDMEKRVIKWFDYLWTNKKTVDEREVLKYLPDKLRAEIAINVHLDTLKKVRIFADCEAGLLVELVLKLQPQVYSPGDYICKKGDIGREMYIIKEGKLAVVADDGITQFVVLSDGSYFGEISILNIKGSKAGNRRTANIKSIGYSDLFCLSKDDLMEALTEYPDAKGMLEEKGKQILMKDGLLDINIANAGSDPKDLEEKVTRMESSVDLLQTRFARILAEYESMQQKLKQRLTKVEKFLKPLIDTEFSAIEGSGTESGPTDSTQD
T4 sequence (Q00195 147-381): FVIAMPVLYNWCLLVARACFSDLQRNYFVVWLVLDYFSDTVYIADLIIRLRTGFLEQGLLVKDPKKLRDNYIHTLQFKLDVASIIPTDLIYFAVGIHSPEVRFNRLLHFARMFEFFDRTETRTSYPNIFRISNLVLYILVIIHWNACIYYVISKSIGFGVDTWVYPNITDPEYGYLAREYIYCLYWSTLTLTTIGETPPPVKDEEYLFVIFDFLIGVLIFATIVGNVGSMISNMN
The data set is described as follows: DAG dose-response on chimera CHM3, inside-out patches from Xenopus oocytes. The conditions noted are these: saturating 2 mM cGMP, 4 patches. In kind it is biochemical, bovine/rat. Summed up: as §1

Data set [7] addresses T5, CHM 13 rod/olfactory chimeric CNG channel (Bos taurus / Rattus norvegicus, UniProt Q00194+Q00195).
T5 sequence (Q00194 1-690): T1 sequence (Q00194 1-690)
T5 sequence (Q00195 1-664): T1 sequence (Q00195 1-664)
Description: DAG dose-response on chimera CHM13, inside-out patches from Xenopus oocytes. Type of data set: biochemical, bovine/rat. The conditions noted are these: saturating 2 mM cGMP, six patches. In a few lines:
as §1

Data set [8] concerns the target T6, mouse olfactory CNG channel (Mus musculus, UniProt Q62398).
T6 sequence (Q62398 1-664): T1 sequence (Q00195 1-664) with P50S, Q69R, V77I, D115G, G118D, V297A, D611E, T661A, A662V
The data set is described as follows: Single-channel recording of olfactory channel with DAG. Type of data set: biochemical. Particulars: +80 mV, saturating cGMP, with and without DAG. In a few lines: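 Three to five continuous 1-s records per condition, filtered at 5 kHz and sampled at 25 kHz. Amplitude histograms from full records were fit with Gaussians to obtain mean single-channel current.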

Data set [9] deals with T7, bovine rod CNG channel (CNG1, α homomultimer) (Bos taurus, UniProt Q00194).
T7 sequence (Q00194 1-690): T1 sequence (Q00194 1-690)
In kind it is biochemical.

For data set [10], the system named is CNG channels. The conditions noted are these: ref Fodor et al. 1997; cited from earlier work.

As for `CCCCCCCC(=O)OC[C@H](COP(=O)([O-])OCC[N+](C)(C)C)OC(=O)CCCCCCC` [1,2-dioctanoyl phosphatidylcholine], in data set [1], the critical micelle concentration is 270 µM.
With `CCCCCCCC(=O)OCC(O)COC(=O)CCCCCCC` [1,3-DiC8], the “effectiveness of inhibition relative to 1,2-DiC8” value in data set [2] was “just as effective as 1,2-DiC8”.
In the case of `CCCCCCCC(=O)OC[C@H](CO)OC(=O)CCCCCCC` [DAG, 1,2-dioctanoyl-sn-glycerol], the “Hill coefficient n of DAG inhibition” value in [3] is 1.6; in data set [4] (low cGMP (1.5 μM), single patch), 1.4; in data set [4] (saturating 100 μM cGMP) it was 1.4; in [6], 1.6; in [7], 2.8; in data set [9] (low cGMP (~30 μM), single patch), 1.3. For the same molecule, the “Hill coefficient n of DAG inhibition” value in [9] (saturating 2 mM cGMP) came out at 1.7. The “factor of increase of cGMP K1/2” value in [4] (0.5 μM DAG) is 2.2; in data set [9] (0.5 μM DAG), 3.2. Moreover, the “reduction in the maximal current with DAG” value is on record as 3% in [4] (0.5 μM DAG, cGMP dose-response) and 29% in data set [9] (0.5 μM DAG, cGMP dose-response). The “inhibition of cGMP-activated current by DAG” value in data set [4] (0.5 μM DAG, saturating 100 μM cGMP) is listed as “small effect”. The entries for the “INmax (maximal inhibition by DAG)” value in data set [4] (saturating 100 μM cGMP) and in data set [9] (saturating 2 mM cGMP) were 31% and 100%, respectively. Moreover, the “suppression of cGMP-activated currents at high DAG” value in [4] (saturating (100 μM) cGMP, DAG as high as 12 μM) is listed as “only partial suppression”. Further, the “difference between DAG IC50 of rod and olfactory channel” value in data set [4] (saturating cGMP, rod vs olfactory) is “approximately a fourfold difference”. Also, the IC50 was 0.33 µM in data set [5] and 0.83 µM in data set [9] (IC50 for DAG inhibition, saturating 2 mM cGMP, 11 patches). In addition, the “single-channel amplitude with DAG” value in data set [5] (+80 mV, saturating cGMP, with and without 0.25 μM DAG, patch with two channels) was found to be 2.1 pA; in data set [8], 3.2 pA. In data set [5] (saturating cGMP), the “extent of inhibition by DAG” value is “fully inhibited”. Moreover, the “DAG concentration completely suppressing cGMP-activated currents” value in data set [9] (saturating 2 mM cGMP) was approximately 3 µM.
For the molecule `Nc1nc2c(ncn2[C@@H]2O[C@@H]3COP(=O)(O)O[C@H]3[C@H]2O)c(=O)[nH]1` [cGMP], in [4] (read-out: K1/2 for activation by cGMP, with 0.5 μM DAG, +100 mV, single patch), the EC50 was found to be 4 µM. The “Hill coefficient n of cGMP activation” value in [4] (with 0.5 μM DAG) and in data set [4] (without DAG) was 2.8 throughout.
As to `CCCCNc1ccc(C(=O)OCCN(C)C)cc1` [tetracaine], the “Hill coefficient of inhibition” value in data set [10] is approximately 1.

What is called IC50 is the midpoint of a concentration-inhibition curve. Low readings indicate inhibition by little substance, high ones a need for much substance.
